An excerpt weighted towards active compounds, which were near 2.7% of everything screened.
OX1R antag-1 = OX1R (human) antagonism; O43613; OX1R-expressing cells, FRET antagonist read-out; inhibition, % at 6.6 µM; hit rate 1.8% among 330,000; in the data active means inhibition mostly above about 38%, no sharp cut-off; inactive means mostly below about 40%;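 further: 0% = agonist challenge alone and 100% = reference antagonist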
OXTR potentiator = potentiates the human oxytocin receptor response; CHO-OTR cells, Fluo-8 calcium fluorescence, potentiator mode; 0% = oxytocin EC15, 100% = EC100; activation, % at 3 µM; hit rate 0.061% among 320,000; AID 2445;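 active means activation above that plate's cutoff, the mean activation of tested compounds plus 3 SD, cut at about 6.6% in these data, passing the limit was not always enough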;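 further: 100% uses oxytocin at 75 nM as the full agonist control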
Target sequence (P30559 whole entry, looked up): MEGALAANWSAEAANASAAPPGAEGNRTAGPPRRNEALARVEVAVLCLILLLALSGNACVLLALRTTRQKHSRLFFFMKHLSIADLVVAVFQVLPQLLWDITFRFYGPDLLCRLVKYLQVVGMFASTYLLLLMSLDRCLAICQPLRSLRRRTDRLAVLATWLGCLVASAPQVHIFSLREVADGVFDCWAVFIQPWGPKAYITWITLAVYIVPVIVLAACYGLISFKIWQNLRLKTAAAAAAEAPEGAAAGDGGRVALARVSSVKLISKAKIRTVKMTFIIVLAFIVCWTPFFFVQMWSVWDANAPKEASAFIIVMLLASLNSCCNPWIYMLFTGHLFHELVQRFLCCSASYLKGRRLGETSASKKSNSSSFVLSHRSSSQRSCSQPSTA
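Assay system: CHO cell line stably expressing human OTR. Reagent: EC15 oxytocin agonist. Dosing: single dose, 3.0 µM nominal final compound concentration. Timing: compound 6 min at room temperature before oxytocin, 100 s read. Signal: kinetic Fluo-8 calcium fluorescence. Controls: oxytocin EC15 low and EC100 high.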
OX1R antag-2 = blocks the human orexin 1 receptor; hit rate 0.43% among 330,000; CHO/OX1R cells, Fluo-8 calcium fluorescence, orexin A; AID 434989; inhibition, % at 5 µM;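 active means inhibition above its plate's threshold, mean inhibition of all tested compounds on the plate plus 3 SD, cut at about 37% in these data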;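 further: 0% = orexin A challenge wells and 100% = SB-334867-A antagonist wells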
CHO parental Ca = counter-screen: ATP calcium response change in parental CHO cells; inhibition, % at 5.6 µM; AID 463079; hit rate 0.63% among 330,000; parental CHO-K1, ATP-induced calcium, Fluo-8 fluorescence;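 active means inhibition above that plate's mean sample inhibition plus 3 SD, cut at about 26% in these data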;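 further: 0% = ATP-challenged DMSO wells and 100% = DMSO wells without ATP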
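Assay system: parental CHO cells; Read-out basis: percent inhibition of ATP-evoked calcium rise, normalized to controls; Benchmarks: ATP and no-ATP DMSO wells; Compound dosing: single nominal dose of 5.6 µM per compound; Signal: Fluo-8 calcium dye fluorescence; Also added: ATP as calcium-mobilizing challenge; Repeats: singlicate.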
V1R ag counter = activates human V1a receptor in oxytocin agonist counter-screen; P37288; CHO-V1R cells, Fluo-8 calcium fluorescence, agonist mode; 0% DMSO, 100% 3 nM vasopressin; activation, % at 3 µM; hit rate 0.25% among 320,000; AID 2797;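 active means activation above the mean activation of all tested compounds plus 3 SD, per screening run, cut at about 20% in these data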;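 further: signal is peak over basal fluorescence ratio across a 100 second FLIPR read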
OXTR ag = agonists of human oxytocin receptor | P30559 | CHO-OTR cells, Fluo-8 calcium fluorescence; normalized: DMSO 0%, oxytocin 100% | activation, % at 3 µM | hit rate 0.32% among 320,000 | AID 2435;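 active means activation above the mean of all tested compounds plus 3 SD, cutoff set per screening run, cut at about 20% in these data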;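 further: peak over basal fluorescence ratio from a 100 s FLIPR kinetic read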
Starred values were filed as active, the others as inactive.

SMILES	OX1R antag-1	OXTR potentiator	OX1R antag-2	CHO parental Ca	V1R ag counter	OXTR ag
CC(=O)Nc1ccc(NC(=O)C2CCCCN2S(=O)(=O)c2ccc(C(C)(C)C)cc2)cc1 (centres undefined)	9	-15	-8	-10	5	5
CCOC(=O)NC1c2ccccc2Oc2ccccc21	4	3	-4	70*	-1	-2
CC(C)CNC(=O)c1cccc(NC(=O)C(C)C)c1	10	3	-10	-12	1	1
CCOC(=O)c1oc2ccccc2c1COC(=O)CNC(=O)c1cc(OC)c(OC)c(OC)c1	35	7	-32	-31	-1	-1
CCc1ccc(-c2nc(CN3CCC(C(=O)N4CCN(c5ccccc5)CC4)CC3)c(C)o2)cc1	6	-11	-8	2	34*	29*
CCNc1ccc2noc3c2c1C(=O)c1ccccc1-3	123*	-11	103*	42*	78*	110*
Cc1cccc(NC(=O)C2CCCN2S(=O)(=O)c2ccc(Cl)cc2)n1 (centres undefined)	76*	-3	22	-7	0	-1
CN(Cc1ccccc1)C(=O)c1[nH]cnc1C(=O)Nc1ccon1	5	-3	-18	-17	1	1
CCSc1nnc(-c2cc(Br)ccc2N=Cc2c(C)[nH]n(-c3ccccc3)c2=O)c(=O)[nH]1	75*	6	-18	-11	0	-1
CC(CCc1ccccc1)NC(=O)COC(=O)c1ccc(S(C)(=O)=O)c([N+](=O)[O-])c1 (centres undefined)	69*	1	6	18	1	0
O=C(CN1C(=O)c2cccc([N+](=O)[O-])c2C1=O)NCc1ccccc1	19	-9	-16	-12	1	0
CCCCCOC(=O)Cn1c(=O)oc2ccccc21	19	-5	-13	-1	-1	-2
COc1cc(O)c(CC=C(C)C)c(O)c1C(=O)CCc1ccc(O)cc1	9	-8	36	39*	5	14
O=C(CN1C(=O)c2ccc([N+](=O)[O-])cc2C1=O)NC1CCS(=O)(=O)C1 (centres undefined)	56*	2	-6	4	1	1
COc1ccc(NC(=O)CSc2ccc3nnc(-c4ccccn4)n3n2)c(OC)c1	30	-6	-9	-9	1	0
C/C(=N\NC(=O)c1ccc([N+](=O)[O-])cc1)c1cccc([N+](=O)[O-])c1	64*	-8	-9	-11	0	-1
CC(C)C(=O)NCc1cc(-c2ccccc2)no1	-2	6	-2	-10	0	0
CC(C)CNC(=O)C(=O)NCC1CCCN1S(=O)(=O)c1cccs1 (centres undefined)	12	-8	-7	-2	0	0
COc1ccc2c(c1)Cc1sc(NC(=O)c3ccco3)nc1-2	65*	-18	-6	-18	0	-3
COc1ccc(-c2cn[nH]c2-c2ccc(OCc3ccccc3)cc2O)cc1	8	-27	16	54*	1	1
CCOC(=O)c1c(-c2ccccc2)oc2ccc(OC(C)=O)cc12	64*	-4	-2	-9	0	-1
Cc1cccc(NC(=S)/N=C(\N)Nc2nc(C)c3ccccc3n2)c1	76*	-3	12	-8	-1	-2
Cc1ccc(C(=O)N(CCc2ccccc2)Cc2ccccc2)cc1S(=O)(=O)N1CCCCC1	14	-8	1	35*	-1	-2
O=C(COC(=O)Cc1ccccc1F)NNC(=O)c1ccc([N+](=O)[O-])cc1	63*	0	-1	-8	0	2
COc1ccc2c(c1)N(S(=O)(=O)c1ccccc1)CCC2=O	36	-3	3	-3	0	0
SMILES	OX1R antag-1	OXTR potentiator	OX1R antag-2	CHO parental Ca	V1R ag counter	OXTR ag
CC(=O)c1cccc(N2C(=NC(=O)C3CC3)SC3CS(=O)(=O)CC32)c1 (centres undefined)	4	-9	-5	3	0	0
CCOc1ccccc1NC(=O)C(OC(=O)c1ccccc1)c1ccccc1 (centres undefined)	18	-7	0	53*	0	-1
Cc1ccc(S(=O)(=O)N2CCN(C(=O)COC(=O)CCOc3cc(C)ccc3C)CC2)cc1	22	-7	1	58*	12	15
CCOC(=O)/C(C#N)=C1/C=C(C)NC(c2ccccc2O)=N1	40*	-13	25	-3	7	15
CN1CCN(c2ccc(Cl)cc2NC(=O)CN2C(=O)NC(C)(c3ccccc3)C2=O)CC1 (centres undefined)	13	-11	-21	-10	1	1
O=C(NCc1n[nH]c(=S)n1-c1cccc(C(F)(F)F)c1)c1ccc(S(=O)(=O)N2CCCC2)cc1	50*	-18	9	-4	1	-1
C=CCn1c(-c2ccc(OC)cc2)nc2nc3ccccc3nc21	21	-3	-15	-27	0	-2
C/C(=N\OCC(=O)OCC(=O)NC(=O)c1ccccc1)c1ccc2c(c1)OCO2	8	-2	-6	-21	2	0
CS(=O)(=O)c1ccc2nc(NC(=O)Nc3ccc(Cl)c(Cl)c3)sc2c1	2	-6	6	-4	3	-1
O=C(CNC(=O)c1ccco1)N=Nc1c(O)[nH]c2ccc([N+](=O)[O-])cc12	63*	-6	-3	2	0	0
COc1ccc(CCNC(=O)c2ccccc2NC(=O)C2=C(C)OCCS2)c(OC)c1	64*	-3	-10	-8	7	3
CC(Nc1ncnc2sccc12)c1ccccc1 (centres undefined)	36	-6	12	42*	9	8
Cc1nc(SCC(=O)Nc2nccs2)c(C#N)c(C)c1C	1	-7	-1	-14	0	-1
COc1ccccc1/C=N/NC(=O)c1cc2c(ccc3ccccc32)o1	65*	-6	-1	-18	0	-1
O=S(=O)(c1ccc2c(c1)CCCN2)N1CCCCC1	16	-9	14	-2	0	1
CCOc1ccc(CCNC(=O)c2sc3nc4n(c(=O)c3c2C)CCC4)cc1	12	-6	-27	-15	5	2
CN1CCC(=O)N([C@H](COc2ccccc2)Cc2ccccc2)CC1	21	1	-17	-16	1	1
C[C@H](NC(=O)c1ccccc1)C(=O)OCC(=O)Nc1ccc2c(c1)OCO2	8	-10	9	-13	0	0
Cc1cc(Br)ccc1NC(=O)CNC(=O)CNc1cccc([N+](=O)[O-])c1	8	-4	2	-20	1	1
CC(C)CN1CCC(CNC(=O)CCc2nnc(Cc3c[nH]c4ccccc34)o2)CC1	-2	-8	-8	-11	0	-1

Bioassay records as filed in PubChem BioAssay.
